Drawing on ChEMBL document CHEMBL1136302, “Modified 3-alkyl-1,8-dibenzylxanthines as GTP-competitive inhibitors of phosphoenolpyruvate carboxykinase” (Bioorg Med Chem Lett, 2003), this text covers inhibition and IC50 for twelve molecules.

Molecules are shown by their SMILES.

The first experiment can be described thus: Inhibitory activity against human cytosolic phosphoenolpyruvate carboxykinase (PEPCK) enzyme at a concentration of 500 uM. The method, boiled down:
(§1)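 The same coupled GST-PEPCK assay was run in 30 mM potassium phosphate pH 7.6 at room temperature. It used 0.3 mM each of GTP and OAA, plus Mg2+/Mn2+, ADP, NADH and BSA, with pyruvate kinase and lactate dehydrogenase coupling. Rate was read at 340 over 20 min. Percent inhibition is given at the highest concentration tested, as the duplicate average.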
The term inhibition denotes the change of the read-out against control, counted positive when it falls. Read a high inhibition as a response far below the control. Turning to `C=CCn1c(=O)c2c(nc(C)n2CC)n(CCCC)c1=O`, the inhibition came to 34%.

`C=CCn1c(=O)c2[nH]cnc2n(CCCC)c1=O` displayed an inhibition of 39%.

Take `C=CCn1c(=O)c2[nH]c(-c3ccc(NC(C)=O)cc3)nc2n(CCCC)c1=O`: the inhibition was 1.7%.

The next experiment can be described thus: Inhibitory activity against human cytosolic phosphoenolpyruvate carboxykinase (PEPCK) enzyme at a concentration of 25 uM. A digest of the protocol:
as §1
`C=CCn1c(=O)c2[nH]c(Cc3ccccc3)nc2n(CCCC)c1=O`: the inhibition came out at 29%.

`CCCCn1c(=O)n(Cc2cccc(F)c2)c(=O)c2[nH]c(Cc3ccc(NC(C)=O)cc3)nc21` registered an inhibition of 46%.

Regarding `CCCCn1c(=O)n(CCOC)c(=O)c2[nH]c(Cc3ccc(NC(C)=O)cc3)nc21`, the inhibition was determined as 36%.

A short description of a further experiment: Inhibitory activity against human cytosolic phosphoenolpyruvate carboxykinase (PEPCK) enzyme. The method, boiled down:
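Recombinant human cytosolic GST-PEPCK at room temperature in 30 mM potassium phosphate pH 7.6 with 0.3 mM GTP, 0.3 mM OAA, 3 mM MgCl2, 0.075 mM MnCl2, 1 mM DTT, 0.2 mM ADP, 1 mM NADH and 1 mg/mL BSA. Coupled to pyruvate kinase and lactate dehydrogenase (0.9 U/mL each). Absorbance change at 340 read over 20 min. Eight concentrations in duplicate, averaged; IC50 derived.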
What is called IC50 is the concentration that inhibits the measured activity by half. A low value points to inhibition by little substance. Molecule `CCCCn1c(=O)n(CCC)c(=O)c2[nH]c(C)nc21` displayed an IC50 of 375 µM.

On to `CCCCn1c(=O)n(Cc2ccccc2F)c(=O)c2[nH]c(Cc3ccc(NC(C)=O)cc3)nc21`, for which the 50% inhibitory concentration (IC50) worked out at 2.11 µM. Compared with the last molecule, the IC50 is about 180-fold lower.

In turn, `C=CCn1c(=O)c2[nH]c(Cc3ccc(N)cc3)nc2n(CCCC)c1=O` displayed an IC50 of 37 µM.

`C=CCn1c(=O)c2[nH]c(CC)nc2n(CCCC)c1=O` gave an IC50 of 100 µM.

Molecule `C=CCn1c(=O)c2[nH]c(C)nc2n(CCCC)c1=O` returned an IC50 of 225 µM.

`CCCCn1c(=O)n(Cc2ccccc2)c(=O)c2[nH]c(Cc3ccc(NC(C)=O)cc3)nc21`: the 50% inhibitory concentration (IC50) amounted to 8.15 µM.
